# From PubChem BioAssay
# A selection: hits, their analogues and other compounds. The true share with any hit is near 3.8%.
# KCNQ1 block = blocks the human KCNQ1 potassium channel; 310,000 compounds, 1.3% hits; P51787; CHO-K1 KCNQ1, FluxOR thallium flux fluorescence; hits give high values; B-score at 10 µM;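 active = compounds whose thallium flux B-score, printed positive for inhibition, exceeds three library SD while starting fluorescence stays within three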;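 note: channel opened by potassium depolarization with thallium stimulus after 20 min compound exposure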
# KCNK3 block = human KCNK3 channel inhibition, primary screen; AID 602410; CHO-KCNK3 thallium flux, FluxOR fluorescence; hits give low values; B-score at 10 µM; O14649; 340,000 compounds, 0.84% hits;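 active = B-score under library mean minus 4 SD, starting fluorescence ratio at most library mean plus 5 SD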;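 note: more negative B-score means stronger inhibition of thallium flux through KCNK3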
# Kir21 inh = inhibitors of mouse Kir2.1 inward-rectifier potassium channel; P35561; HEK293-Kir2.1, FluxOR thallium flux fluorescence; hits give low values; B-score at 10 µM; 310,000 compounds, 0.85% hits; AID 1672;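 active = fluorescence ratio B-score at or below minus 3 SD of library scores, with starting-brightness B-score within 2 SD, cut at about -4.2 in these data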;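 note: channel flux triggered by added potassium and thallium sulfate stimulus; B-score of peak minus minimum fluorescence over baseline after thallium stimulus; more negative B-score means stronger Kir2.1 block with less thallium influx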
# KCNQ1 act = potentiators or activators of human KCNQ1 potassium channel. P51787. AID 2648. CHO-K1 KCNQ1, thallium flux FluxOR fluorescence; hits give high values. 310,000 compounds, 0.35% hits. B-score at 10 µM;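 active = fluorescence ratio B-score, a plate-corrected score, at least three library SD, with initial intensity B-score within 5 SD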
#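 assay system = KCNQ1-transfected CHO-K1 cells | medium = assay buffer with matched DMSO | probe or stimulus = depolarizing K+/Tl+ stimulus, K2SO4 and Tl2SO4 each 12.5 mM in 5x stock | dosing = single dose | incubation = dye 90 min, compound 20 min, room temperature | detection = kinetic FluxOR fluorescence, 10 s baseline plus 110 s post-stimulus | evaluation = ratio B score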
# KCNK9 block = human KCNK9 channel inhibition; 310,000 compounds, 1.2% hits; Q9NPC2; HEK293 KCNK9, FluxOR thallium flux fluorescence; hits give low values; B-score at 10 µM;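 active = ratio B-score over 3 SD below the library mean, with starting fluorescence within 5 SD of its mean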;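 note: negative B-score means less thallium flux so channel inhibition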
# hERG rescue = shields human hERG channel from block by proarrhythmic agents | 310,000 compounds, 0.51% hits | Q12809 | activation (rescue from dofetilide block), less the hit threshold, % at 10 µM | CHO-hERG, FluxOR thallium flux, dofetilide IC70 present;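 active = activation above the mean of controls blocked by dofetilide plus 5 SD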;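 note: thallium influx through hERG after potassium depolarization seen as dye fluorescence rise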
# An asterisk follows results filed as active; i = inactive; x = no result given.
SMILES,KCNQ1 block,KCNK3 block,Kir21 inh,KCNQ1 act,KCNK9 block,hERG rescue
COc1ccc(CN2CCN(Cc3ccc4ccccc4c3)CC2)cc1OC,i,i,-0.27,i,i,-12
Cc1nc2ccccc2c2oc(C(=O)NCC3COc4ccccc4O3)cc12 (stereo not drawn),i,-10*,-0.97,i,i,-17
COc1ccc(/C=N/NC(=O)c2ccn[nH]2)cc1COc1ccc([N+](=O)[O-])c(C)c1,6*,i,-1.3,i,i,-8
COC(=O)c1ccccc1NC(=O)c1ccc2c(c1)OCCCO2,i,i,0.68,i,-6.8*,-6
Cc1ccc(CNc2nc3ccccc3n2C)cc1,i,i,-6.4*,i,i,-4
Cc1ccc(COc2ccsc2-c2n[nH]c(=S)n2C)cc1,i,i,-0.03,i,i,-15
CCOC(=O)c1c(C)[nH]c(C(=O)N/N=C/c2cc([N+](=O)[O-])ccc2O)c1C,9*,i,0.87,i,i,-17
CCCOc1ccc(C(=O)NNC(=S)NC(=O)c2ccccc2)cc1,i,i,0.88,34*,i,17*
O=C(OCc1ccccc1)N1CCCC1/C=C/CN1CCOCC1 (stereo not drawn),i,i,0.46,i,i,-11
CCN1CCN(Cc2ccc(NC(=O)Nc3ccc(SC)cc3)cc2)CC1,i,i,-4.8*,i,i,-12
O=C(c1cc(C(=O)NCCc2ccccc2)c(=O)n(CCc2ccccc2)c1)c1cc(Cl)ccc1O,10*,i,0.48,i,i,-14
CC(C)Cc1nnc(NC(=O)CCC(=O)NC2CC2)s1,i,i,0.03,i,i,-7
CCc1ccc(S(=O)(=O)NCCc2csc(-c3cccnc3)n2)s1,i,i,-2.4,i,i,-9
N=C1/C(=C/c2ccc(-c3cccc(C(=O)O)c3)o2)C(=O)N=C2SC=C(c3ccccc3)N12,7*,i,-0.62,i,i,-29
COCCNC(=O)COc1coc(CN2CCN(Cc3ccccc3)CC2)cc1=O,i,i,-0.22,i,i,-5
COC(=O)C1=CN(Cc2cccs2)C=C(C(=O)OC)C1c1cccc(Cl)c1,i,i,0.09,i,-7.9*,-12
COc1ccc(/C=C/C(O)=C2/C(=O)NC3(C)CC2c2ccccc2O3)c(OC)c1OC (stereo not drawn),i,i,-1.5,i,i,-5
COC(=O)c1cc(CNC(=O)C(C)NS(=O)(=O)c2ccc(C)c(C)c2)ccc1OC (stereo not drawn),i,i,1.1,i,i,-3
C=CCn1c(SCc2ccc(C(=O)Nc3nccs3)cc2)nnc1-c1ccc(C)c(Cl)c1,i,i,-1.3,i,-7.2*,-7
CCc1nnc(NS(=O)(=O)c2ccc(NC(=O)OC)cc2)s1,i,i,0,i,i,-11
COc1ccc(NC(=O)/C(Cl)=C(/Cl)S(=O)(=O)Cc2ccccc2)cn1,i,i,-5*,i,i,-19
C=CCn1c(SC/C=C/c2ccccc2)nnc1-c1sc(N)nc1C,i,i,-5.7*,i,i,-10
COc1cccc(CN2CCN(S(=O)(=O)c3ccccc3)CC2)c1OC,i,i,-0.73,i,i,-10
NC(=O)NCCN1CCN(c2ncc(C(F)(F)F)cc2Cl)CC1,i,i,-1.5,i,i,-2
CCN(Cc1ccccc1)C(=O)CCc1nc(-c2ccc(C)cc2)no1,i,i,-6.7*,i,i,-11
SMILES,KCNQ1 block,KCNK3 block,Kir21 inh,KCNQ1 act,KCNK9 block,hERG rescue
CCN1CCCC(OC(=O)c2cc(-c3ccccc3Cl)nc3ccccc23)C1 (stereo not drawn),i,i,-3.7,i,-6.7*,-11
COc1ccc(/C(C)=N/Nc2ccc(C(=O)O)cc2)c(OC)c1,i,i,-1.1,i,i,1
CCOC(=O)c1sc2nc(Cc3ccc(Cl)cc3)[nH]c(=S)c2c1C,i,i,1.4,46*,i,75*
O=C1CCC([N+](=O)[O-])C(c2ccccc2C(F)(F)F)N1 (stereo not drawn),i,i,-1.1,i,i,-5
COc1ccc(OCc2cc(C(=O)NCc3cccc(C)n3)no2)c(Cl)c1,i,i,1.9,i,i,-14
Cc1c(C(Nc2ccccn2)c2ccc(Cl)cc2)c(=O)n(-c2ccccc2)n1C (stereo not drawn),i,i,0.18,i,-6.6*,-17
O=C(c1ccc(N2CCOCC2)c([N+](=O)[O-])c1)N1CCCCC1,i,i,0.7,i,i,-9
CC(C)C[C@@H](CNCC(=O)[C@H](Cc1c[nH]c2ccccc12)NC(=O)c1[nH]cnc1C(=O)N[C@@H](C)CN)NC(=O)c1nc[nH]c1C(=O)N[C@@H](C)C(=O)O,x,i,x,x,x,x
CCOc1ccc(-n2cc(C(=O)c3cc(Cl)ccc3O)cc(C#N)c2=O)cc1,8*,i,-2,i,i,-8
COc1ccc(N(CC(=O)NCc2ccco2)C(=O)CCC(=O)Nc2nccs2)cc1,i,i,0.46,i,i,-10
CC1CC(C)CN(C(=O)c2cccc(S(=O)(=O)Nc3cc(C(F)(F)F)ccc3Cl)c2)C1 (stereo not drawn),7*,i,-1.2,i,i,-13
OC1(c2ccc(Br)cc2)CCN(Cc2cccc(Br)c2)CC1,i,i,-11*,i,i,-12
CCN1CCN(C(=O)c2cc3c(s2)-c2c(C)cccc2OC3)CC1,i,i,0,i,i,-11
Nc1cc2c(cc1[N+](=O)[O-])OCCOCCOCCO2,i,i,0.75,i,i,6.4*
CCN(Cc1ccccc1)C(=O)c1oc2ccc(C)cc2c1C,i,i,0.13,i,i,5.0*
O=C(NCCCn1ccnc1)c1ccc(C(F)(F)F)cc1,i,i,0.55,i,i,-14
CC(C)CC1(C)NC(=O)N(Cc2cc([N+](=O)[O-])cc3c2OCOC3)C1=O (stereo not drawn),i,i,-0.83,i,i,-14
CC(C)Nc1ccc(Nc2ccnc3cc4ccccc4cc23)cc1,9*,i,-6.4*,i,i,-33
CCOc1cc(CNCCO)cc(Br)c1OCc1ccc(Cl)cc1,i,i,-18*,i,i,-23
CC(C)(C)C(=O)NC(=S)NNC(=O)c1sc2ccccc2c1Cl,i,i,2.1,49*,i,34*
Cc1ccc2c(c1)sc1nc(=O)ccn12,i,i,-0.47,i,i,6.7*
Cc1ccc2nc(NC(=S)NC(=O)c3cccs3)sc2c1,i,i,-1.3,17*,i,10*
